G6PDH counter – L. mesenteroides G6PDH inhibition counter-screen; Purified L. mesenteroides G6PDH, diaphorase/resazurin coupled fluorescence, 45 min; inhibition, % at 5 µM; 200,000 tested, 0.12% active; AID 1020; in the data active means inhibition above about 50%
HKDC1 inh – blocks human hexokinase HKDC1 activity | inhibition, % at 20 µM | Q2TB90 | recombinant HKDC1, G6PDH/diaphorase resazurin coupled fluorescence | 340,000 tested, 0.16% active;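 active means inhibition above about 35% when tested at 20 µM, limit read from the data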
Target sequence (Q2TB90 whole entry, looked up): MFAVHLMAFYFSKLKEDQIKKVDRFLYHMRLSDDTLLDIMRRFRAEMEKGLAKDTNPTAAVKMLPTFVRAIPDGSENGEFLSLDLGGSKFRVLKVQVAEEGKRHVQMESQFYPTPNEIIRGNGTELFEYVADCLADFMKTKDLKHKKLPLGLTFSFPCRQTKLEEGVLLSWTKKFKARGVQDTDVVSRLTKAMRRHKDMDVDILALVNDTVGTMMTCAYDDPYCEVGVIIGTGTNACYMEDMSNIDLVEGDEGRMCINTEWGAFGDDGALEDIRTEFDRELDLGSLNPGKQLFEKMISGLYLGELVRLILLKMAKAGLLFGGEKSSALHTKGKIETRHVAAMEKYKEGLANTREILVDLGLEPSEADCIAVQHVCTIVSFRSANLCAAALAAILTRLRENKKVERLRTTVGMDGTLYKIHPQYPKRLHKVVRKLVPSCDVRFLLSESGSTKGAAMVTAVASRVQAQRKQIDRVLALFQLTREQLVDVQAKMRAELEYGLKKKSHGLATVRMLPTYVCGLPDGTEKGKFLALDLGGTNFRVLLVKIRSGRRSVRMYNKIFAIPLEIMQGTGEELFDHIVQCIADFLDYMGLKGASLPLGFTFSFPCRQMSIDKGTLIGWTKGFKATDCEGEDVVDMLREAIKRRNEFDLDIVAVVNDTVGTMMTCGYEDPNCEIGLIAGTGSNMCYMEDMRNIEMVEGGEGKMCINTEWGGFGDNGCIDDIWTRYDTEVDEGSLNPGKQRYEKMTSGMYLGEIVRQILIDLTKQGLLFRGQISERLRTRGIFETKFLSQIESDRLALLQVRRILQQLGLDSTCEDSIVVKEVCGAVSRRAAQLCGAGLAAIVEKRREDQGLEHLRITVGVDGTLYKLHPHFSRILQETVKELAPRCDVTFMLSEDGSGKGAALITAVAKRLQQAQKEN
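Assay system – recombinant HKDC1 (HK5) hexokinase enzyme, produced in-house · Input – HKDC1 at 5 µg/mL · Reagent – glucose plus 1 mM ATP as hexokinase substrates · Timing – 90 min reaction incubation at room temperature, dark · Measured by – G6PDH/diaphorase-coupled fluorescence, 1 mM NADP, 100 µM resazurin, 525/613 nm · Benchmarks – DMSO-enzyme wells negative, buffer-substituted wells positive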
Diaphorase act – activates diaphorase or chemically reduces, flagging diaphorase assay artifacts; Diaphorase/resazurin coupled assay, resorufin fluorescence, 16 min; stronger effect = higher value; 1 = vehicle wells, 0 = NADH-free wells; activation factor at 20 µM; 190,000 tested, 0.005% active; AID 1229;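 active means diaphorase activity raised at least twofold by the compound at 20 µM; inactive means activation factor below 2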
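Measured by – red resorufin fluorescence at 544/590 nm excitation/emission · Test system – Clostridium kluyveri diaphorase, purified enzyme · Incubation – reaction time 16 min, room temperature · Buffer or medium – 50 mM HEPES pH 7.4 with 4.542 mM MgCl2, 0.005% Tween 20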
PfG6PD inh – PfG6PD (Plasmodium falciparum) enzyme inhibition | AID 504690 | PfGluPho enzyme, NADPH resazurin-diaphorase fluorescence | inhibition, % at 20 µM | 350,000 tested, 0.78% active;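 active means inhibition reaching at least a set limit at 20 µM in the primary screen, cut at about 59% in these data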
Diaphorase inh – inhibits diaphorase or chemically oxidizes, flagging diaphorase assay artifacts. diaphorase resazurin-to-resorufin fluorescence, NADH, 16 min; bacterial (C. kluyveri) enzyme, not human. inhibition, % at 20 µM. 190,000 tested, 0.69% active. AID 1217;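 active means primary screen inhibition at 20 µM above a set limit, cut at about 50% in these data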
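material = Clostridium kluyveri diaphorase enzyme | amount = 0.14 U/mL diaphorase, enzyme working solution | schedule = incubation 16 min, room temperature | detection = fluorescence of resorufin formed from resazurin, Ex 544/Em 590 nm | benchmarks = positive control minus NADH, DMSO neutral control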
PfG6PD confirm – confirmation of Plasmodium falciparum G6PD inhibitors; 2,400 tested, 34% active; AID 504753; shares compounds with PfG6PD inh; inhibition, % at 20 µM; recombinant PfGluPho, NADPH-diaphorase-resazurin fluorescence;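 active means inhibition of at least 50% at 20 µM in any single replicate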
Diaphorase 10uM – inhibits diaphorase or oxidizes, flagging false PfG6PD hits; shares compounds with PfG6PD inh; diaphorase-coupled resazurin reduction, fluorescence, NADPH 10 uM; inhibition, % at 20 µM; 820 tested, 39% active;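 active means average inhibition reaching 50% or more with the compound at 20 µM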;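 further: resorufin red fluorescence formed as diaphorase reduces resazurin using NADPH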
Diaph ctr 30uM – diaphorase inhibition or oxidation at 30 uM NADPH | shares compounds with PfG6PD inh | Diaphorase/resazurin coupled assay, resorufin fluorescence | inhibition, % at 20 µM | 820 tested, 29% active | AID 504863;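 active means inhibition averaging 50% or more, tested at 20 µM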
Each line names hits and unclear results; the compound was inactive in the other large screens (follow-up assays come after a bar, where shown). Rows were chosen to be rich in hits. Some 1.2% of all compounds tested hit in one or more screens of this group.

Cc1cc(C)cc(NC(=O)C2CCCN2S(=O)(=O)c2ccc3c(c2)n(C)c(=O)c(=O)n3C)c1 (stereo unspecified)	none (no result: G6PDH counter, Diaphorase act, Diaphorase inh)
Cc1ccc(S(=O)(=O)/N=C2/C=C(C3C(=O)CC(C)(C)CC3=O)C(=O)c3ccccc32)cc1	PfG6PD inh 72 | PfG6PD confirm 73 | Diaphorase 10uM inactive | Diaph ctr 30uM inactive
Cc1ccc(NC(=O)c2ccc(S(=O)(=O)N3CCOCC3)cc2)cc1	none (no result: G6PDH counter, Diaphorase act, Diaphorase inh)
CC(NC(=O)/C(C#N)=C/c1ccc([N+](=O)[O-])o1)c1ccccc1 (stereo unspecified)	PfG6PD inh 92 (no result: G6PDH counter, Diaphorase act, Diaphorase inh) | PfG6PD confirm 69 | Diaphorase 10uM 64 | Diaph ctr 30uM 66
CCN1CCN(c2ccc(S(=O)(=O)N3CCCCC3)cc2NC(=O)c2cccc(C(F)(F)F)c2)CC1	none (no result: G6PDH counter, Diaphorase act, Diaphorase inh)
O=[N+]([O-])c1ccc(Nc2ccccc2)c2nonc12	none (no result: G6PDH counter, Diaphorase act, Diaphorase inh)
Cc1noc(C)c1S(=O)(=O)N(C)C[C@H]1Oc2ccc(NS(=O)(=O)c3ccccc3)cc2C(=O)N([C@H](C)CO)C[C@@H]1C	none (no result: G6PDH counter, Diaphorase act, Diaphorase inh)
Nc1cc(S(=O)(=O)Nc2ccccc2Cl)ccc1N1CCCCC1	PfG6PD inh 67 (no result: G6PDH counter, Diaphorase act, Diaphorase inh) | PfG6PD confirm inactive
O=[N+]([O-])c1cc(Cl)ccc1Sc1ccccn1	none (no result: G6PDH counter, Diaphorase act, Diaphorase inh)
COCCN(C(=S)Nc1c(C)cccc1C)C(C)c1cccnc1 (stereo unspecified)	none
Cc1ccc(S(=O)(=O)Nc2ccccc2-c2ccccc2)cc1	PfG6PD inh 76 | PfG6PD confirm inactive
Cc1ccc(/C=N/NC(=O)c2cccc(S(=O)(=O)Nc3ccccc3Cl)c2)s1	PfG6PD inh 94 | PfG6PD confirm 80 | Diaphorase 10uM 76 | Diaph ctr 30uM 61
O=C(Nc1nc(-c2ccco2)cs1)c1ccccc1	none
CCN(CC)c1ccc(C(=C2C=CC(=[N+](CC)CC)C=C2)c2ccccc2)cc1	PfG6PD inh 100 (no result: G6PDH counter, Diaphorase act, Diaphorase inh) | PfG6PD confirm 68 | Diaphorase 10uM inactive | Diaph ctr 30uM inactive
CC(=O)Cn1cnc2c(sc3nc(C)cc(C)c32)c1=O	none (no result: G6PDH counter, Diaphorase act, Diaphorase inh)
COCC(=O)N1CCC(Oc2ccc(C(=O)N(C)Cc3nccs3)cc2)CC1	none (no result: G6PDH counter, Diaphorase act, Diaphorase inh)
CN(Cc1ccccc1)C(=O)CCn1c(=O)oc2ccccc21	none
NC(=O)c1ccccc1OCC(=O)N1CCC(Cc2ccccc2)CC1	none (no result: G6PDH counter, Diaphorase act, Diaphorase inh)
O=c1oc2ccccc2c(Nc2cc3ccccc3cc2O)c1[N+](=O)[O-]	none
CCC(c1ccc(O)c(O)c1)C(CC)c1ccc(O)c(O)c1 (stereo unspecified)	PfG6PD inh 78 (no result: G6PDH counter, Diaphorase act, Diaphorase inh) | PfG6PD confirm 57 | Diaphorase 10uM inactive | Diaph ctr 30uM inactive
CCCNC(=O)Cn1sc2nc(C)cc(C)c2c1=O	PfG6PD inh 81 (no result: G6PDH counter, Diaphorase act, Diaphorase inh) | PfG6PD confirm 68 | Diaphorase 10uM inactive | Diaph ctr 30uM inactive
CCOC(=O)c1c(-c2ccc(OC)cc2)csc1NC(=O)CCN1C(=O)c2ccccc2C1=O	PfG6PD inh 62 | PfG6PD confirm inactive
COc1ccc2[nH]c(=O)c(CN(Cc3nnnn3Cc3ccco3)C3CCCCC3)cc2c1	none
NCC(O)c1ccc(O)c(O)c1 (stereo unspecified)	none (no result: G6PDH counter, Diaphorase act, Diaphorase inh)
Nc1ccc(C(=O)OCc2nc3cc4ccccc4cc3[nH]2)cc1	PfG6PD inh 63 | PfG6PD confirm inactive
Oc1ccc(Cl)cc1C=Nc1ccccc1Br	none
CCN(CC)CCN(Cc1cc2ccc(C)c(C)c2[nH]c1=O)C(=S)NCc1ccco1	none
CCN(CC)c1ccc(NC(=O)COc2ccccc2C#N)cc1S(=O)(=O)Nc1ccccc1OC	PfG6PD inh 69 | PfG6PD confirm inactive
COc1ccccc1NS(=O)(=O)c1cc(NC(=O)CNC(=O)c2ccccc2)ccc1C	none
Cc1c2cc[n+](CCN3CCCCC3)cc2c(C)c2c1[nH]c1ccc(O)cc12	PfG6PD inh 87 (no result: G6PDH counter, Diaphorase act, Diaphorase inh) | PfG6PD confirm inactive
C=CCOc1cccc(/C=C/c2nc3ccccc3c(=O)[nH]2)c1	none (no result: G6PDH counter, Diaphorase act, Diaphorase inh)
CC(=O)N(C1=C(N)C(=O)c2ccccc2C1=O)C(C)C	none
CN(C)c1ccc(C(=S)N2CCN(Cc3ccccc3)CC2)cc1	PfG6PD inh 69 | PfG6PD confirm inactive
